Assay results published in publication PMC4615699 (Cell, 2015).

Key:
[1] = target: T1, recombinant, purified human NUCB1 (hNUCB1) (Homo sapiens, UniProt Q02818); assay: NUCB1 FluoPol assay with Fl-AEA probe; type: binding; conditions: for suppression of the NUCB1-FluoPol signal by lipids: concentration-dependent
T1 sequence (Q02818 27-461): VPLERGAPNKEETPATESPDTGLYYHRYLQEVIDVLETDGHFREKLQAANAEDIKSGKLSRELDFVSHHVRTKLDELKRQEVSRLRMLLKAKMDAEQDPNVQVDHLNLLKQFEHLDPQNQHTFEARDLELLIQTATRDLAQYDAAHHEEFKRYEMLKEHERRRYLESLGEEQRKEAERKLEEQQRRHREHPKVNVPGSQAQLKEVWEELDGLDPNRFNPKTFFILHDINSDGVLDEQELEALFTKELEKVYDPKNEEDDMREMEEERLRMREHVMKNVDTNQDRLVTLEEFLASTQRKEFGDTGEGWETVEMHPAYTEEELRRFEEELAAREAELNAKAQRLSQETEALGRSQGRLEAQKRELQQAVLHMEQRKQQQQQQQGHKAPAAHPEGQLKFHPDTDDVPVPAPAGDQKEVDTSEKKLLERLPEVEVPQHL
Outline: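 Fluorescence polarization readout using purified recombinant human NUCB1 and fluorescent arachidonoyl probe Fl-AEA. Lipid competitors were titrated for concentration-dependent loss of polarization signal. Mean ± SD from at least three independent experiments.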

[2] = system: purified recombinant FAAH; assay: Inhibition of purified recombinant FAAH; type: biochemical; conditions: read-out: IC50 against purified recombinant FAAH
[3] = system: PMA-stimulated A549 cells; assay: Conversion of exogenous AEA to PGF2α-EA in PMA-stimulated A549 cells; type: cell-based, human; conditions: AEA 20 μM, 30 min; MJN228, KML110 5 and 25 μM; others 25 μM
Outline: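 A549 cells stimulated with PMA were treated with test compound or DMSO. Exogenous AEA (20 μM, 30 min) was then added and prostamide PGF2α-EA formation was measured. Mean ± SEM, n = 3-4 per group.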

[4] = target: endogenous FAAH in Neuro2a lysates (Mus musculus, UniProt O08914); assay: Inhibition of endogenous FAAH in Neuro2a lysates; type: biochemical; conditions: read-out: IC50 against endogenous FAAH in Neuro2a lysates
Chain of endogenous FAAH in Neuro2a lysates (O08914 whole entry): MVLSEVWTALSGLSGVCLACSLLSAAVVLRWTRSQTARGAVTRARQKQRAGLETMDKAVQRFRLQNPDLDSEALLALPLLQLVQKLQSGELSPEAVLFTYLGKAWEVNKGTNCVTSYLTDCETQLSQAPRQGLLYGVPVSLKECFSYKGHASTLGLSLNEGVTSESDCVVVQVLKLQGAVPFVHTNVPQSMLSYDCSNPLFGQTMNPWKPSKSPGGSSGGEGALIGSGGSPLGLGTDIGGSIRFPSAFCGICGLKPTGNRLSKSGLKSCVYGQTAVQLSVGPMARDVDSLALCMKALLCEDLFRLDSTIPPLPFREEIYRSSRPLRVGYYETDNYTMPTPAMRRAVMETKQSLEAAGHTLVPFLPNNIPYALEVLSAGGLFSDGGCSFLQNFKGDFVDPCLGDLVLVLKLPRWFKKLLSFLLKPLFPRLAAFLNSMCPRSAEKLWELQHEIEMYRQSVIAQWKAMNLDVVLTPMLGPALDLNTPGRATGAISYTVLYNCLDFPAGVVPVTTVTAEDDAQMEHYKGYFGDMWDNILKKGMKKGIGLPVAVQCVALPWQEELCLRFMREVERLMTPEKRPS

Neuro2a cells [5] = assay: Targeted metabolite; type: cell-based, mouse; conditions: for elevations in NAEs (targeted MRM): 10 μM, 6 h
Outline: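 Neuro2a cells were treated with test compound (10 μM) or DMSO for 6 h. Fatty acid amides (NAEs, NATs) were quantified by targeted MRM mass spectrometry. Mean ± SEM, n = 3-4 per group, compared against DMSO-treated cells.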

NUCB1 [6] = target: T2, NUCB1 (Homo sapiens, UniProt Q02818); type: binding; conditions: read-out: IC50, blockade of AEA-DA probe labeling of NUCB1; AEA-DA 5 μM; NUCB1 0.25 μM in HEK293T lysates 0.75 mg/mL
T2 sequence (Q02818 27-461): T1 sequence (Q02818 27-461)

NUCB1 [7] = target: T3, NUCB1 (Mus musculus, UniProt Q02819); type: cell-based; conditions: Neuro2a cells; for reductions in lipid probe enrichment of NUCB1: 25 μM
T3 sequence (Q02819 26-459): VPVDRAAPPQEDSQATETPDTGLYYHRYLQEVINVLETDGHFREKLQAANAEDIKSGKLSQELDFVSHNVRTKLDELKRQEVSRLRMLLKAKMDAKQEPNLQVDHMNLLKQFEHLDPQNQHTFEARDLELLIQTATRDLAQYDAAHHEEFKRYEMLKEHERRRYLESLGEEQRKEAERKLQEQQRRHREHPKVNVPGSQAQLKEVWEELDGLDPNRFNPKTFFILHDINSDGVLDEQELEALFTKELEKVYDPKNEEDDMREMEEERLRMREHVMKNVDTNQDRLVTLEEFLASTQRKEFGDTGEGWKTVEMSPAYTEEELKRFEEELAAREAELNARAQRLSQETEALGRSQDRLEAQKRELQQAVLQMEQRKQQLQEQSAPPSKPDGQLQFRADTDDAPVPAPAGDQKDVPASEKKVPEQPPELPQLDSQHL

NENF = NENF (Homo sapiens, UniProt Q9UMX5); type: binding; conditions: competitors 1–100 μM; NENF-transfected HEK293T lysates
Chain of NENF (Q9UMX5 32-172, species assumed): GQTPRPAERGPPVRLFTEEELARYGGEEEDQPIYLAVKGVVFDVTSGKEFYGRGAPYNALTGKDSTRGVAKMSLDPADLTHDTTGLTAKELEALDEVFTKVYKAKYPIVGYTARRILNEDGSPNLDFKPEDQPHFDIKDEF

TMEM97 = TMEM97 (Mus musculus, UniProt Q8VD00); assay: In situ drug profiling with lipid probes, TMEM97; type: cell-based
Chain of TMEM97 (Q8VD00 whole entry): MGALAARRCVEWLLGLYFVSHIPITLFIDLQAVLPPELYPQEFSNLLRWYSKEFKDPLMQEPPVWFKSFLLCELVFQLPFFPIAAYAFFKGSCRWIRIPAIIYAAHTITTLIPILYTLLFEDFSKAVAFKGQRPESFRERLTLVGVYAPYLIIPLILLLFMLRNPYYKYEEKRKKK

ferrochelatase (FECH) = ferrochelatase (FECH) (Mus musculus, UniProt P22315); assay: In situ drug profiling with lipid probes, FECH; type: cell-based
ABCB1B = ABCB1B (Mus musculus, UniProt P06795); assay: In situ drug profiling with lipid probes, ABCB1B in Neuro2a cells; type: cell-based
Chain of ABCB1B (P06795 whole entry): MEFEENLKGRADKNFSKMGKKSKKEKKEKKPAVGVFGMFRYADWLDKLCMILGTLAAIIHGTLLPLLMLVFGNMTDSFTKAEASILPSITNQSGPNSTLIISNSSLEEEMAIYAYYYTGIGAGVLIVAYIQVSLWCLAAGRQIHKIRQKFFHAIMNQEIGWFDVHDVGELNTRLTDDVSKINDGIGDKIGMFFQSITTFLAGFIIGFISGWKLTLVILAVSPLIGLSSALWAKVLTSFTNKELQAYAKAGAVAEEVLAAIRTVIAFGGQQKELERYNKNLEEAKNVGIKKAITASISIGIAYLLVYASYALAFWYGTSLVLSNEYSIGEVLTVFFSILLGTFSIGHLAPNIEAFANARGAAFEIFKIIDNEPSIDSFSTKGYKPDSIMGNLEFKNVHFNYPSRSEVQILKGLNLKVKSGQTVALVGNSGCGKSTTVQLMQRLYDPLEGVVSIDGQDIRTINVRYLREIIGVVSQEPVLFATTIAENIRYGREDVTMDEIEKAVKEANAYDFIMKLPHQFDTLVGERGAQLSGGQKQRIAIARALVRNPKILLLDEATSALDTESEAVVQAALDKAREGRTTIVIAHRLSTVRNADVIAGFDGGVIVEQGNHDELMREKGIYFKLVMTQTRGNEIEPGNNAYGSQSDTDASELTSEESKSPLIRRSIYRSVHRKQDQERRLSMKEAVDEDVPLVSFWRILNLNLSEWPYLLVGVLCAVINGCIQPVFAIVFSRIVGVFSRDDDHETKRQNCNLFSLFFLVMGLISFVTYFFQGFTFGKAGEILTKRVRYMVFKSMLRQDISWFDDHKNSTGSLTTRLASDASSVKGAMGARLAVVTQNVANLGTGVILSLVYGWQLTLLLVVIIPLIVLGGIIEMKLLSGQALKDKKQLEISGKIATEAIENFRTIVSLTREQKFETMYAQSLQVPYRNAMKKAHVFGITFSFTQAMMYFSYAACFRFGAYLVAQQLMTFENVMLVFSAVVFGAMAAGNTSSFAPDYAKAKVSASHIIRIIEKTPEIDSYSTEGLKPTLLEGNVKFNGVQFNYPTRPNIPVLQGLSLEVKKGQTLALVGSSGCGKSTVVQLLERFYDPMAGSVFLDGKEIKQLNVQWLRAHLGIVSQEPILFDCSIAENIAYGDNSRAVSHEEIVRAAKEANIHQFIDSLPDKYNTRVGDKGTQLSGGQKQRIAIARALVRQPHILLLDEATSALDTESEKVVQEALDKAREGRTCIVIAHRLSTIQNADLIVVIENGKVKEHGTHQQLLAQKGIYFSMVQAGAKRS

[8] = target: recombinantly expressed TMEM97 (Homo sapiens, UniProt Q5BJF2); type: cell-based; conditions: transfected HEK293T cells
Chain of recombinantly expressed TMEM97 (Q5BJF2 whole entry): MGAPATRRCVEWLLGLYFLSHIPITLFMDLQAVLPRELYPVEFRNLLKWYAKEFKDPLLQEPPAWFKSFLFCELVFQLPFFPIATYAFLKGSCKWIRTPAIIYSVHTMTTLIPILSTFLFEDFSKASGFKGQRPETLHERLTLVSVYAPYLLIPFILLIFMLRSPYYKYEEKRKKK
Outline: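 Transfected HEK293T cells (2.5 × 10^6 per 6-cm plate, grown 18-24 h) were washed in DPBS. They then received AEA-DA plus competitor or vehicle in serum-free media for 30 min at 37 °C, followed by 365 nm UV for 10 min at 4 °C. Lysates at 1.0 mg/mL were clicked to rhodamine-azide (TBTA, CuSO4, TCEP; 1 h, room temperature), resolved by 10% SDS-PAGE and read by in-gel fluorescence scanning.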

NUCB1 (aa 53-68) = NUCB1 (aa 53-68) (Mus musculus, UniProt Q02819); assay: isoTOP-ABPP mapping of AEA-DA-labeled NUCB1 peptide in Neuro2a cells; type: cell-based; conditions: 50 μM compound, AEA-DA 50 μM
Outline: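 Neuro2a cells were co-treated with AEA-DA (50 μM) and DMSO or test compound (50 μM), then UV-irradiated. Probe-labeled proteins were CuAAC-conjugated to TEV-cleavable azide-biotin tags, isotopically light for DMSO samples and heavy for compound samples. Probe-modified peptides were mapped by isoTOP-ABPP LC-MS/MS.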

[9] = system: other AEA-DA-modified proteins; assay: Gel-based AEA-DA labeling of other proteins in HEK293T cell lysates; type: binding, human
Neuro2a cells [10] = assay: Untargeted LC-MS lipidomic analysis of compound-treated Neuro2a cells; type: cell-based, mouse; conditions: 10 μM, 6 h, P < 0.0001
DHRS1 = DHRS1 (Mus musculus, UniProt Q99L04); assay: In situ AEA-DA competition with lipid competitor AEA, DHRS1; type: cell-based; conditions: competitor 200 μM
Chain of DHRS1 (Q99L04 whole entry): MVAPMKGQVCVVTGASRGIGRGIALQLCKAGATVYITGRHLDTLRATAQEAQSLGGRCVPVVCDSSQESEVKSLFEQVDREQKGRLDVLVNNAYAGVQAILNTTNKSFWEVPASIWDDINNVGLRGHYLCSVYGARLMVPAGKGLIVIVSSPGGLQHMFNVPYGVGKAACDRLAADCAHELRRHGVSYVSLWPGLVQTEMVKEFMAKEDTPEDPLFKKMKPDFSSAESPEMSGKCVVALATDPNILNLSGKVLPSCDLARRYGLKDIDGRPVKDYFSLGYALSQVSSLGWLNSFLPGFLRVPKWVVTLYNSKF

PTGR2 = PTGR2 (Mus musculus, UniProt Q8VDQ1); assay: In situ AEA-DA competition with lipid competitor AEA, PTGR2; type: cell-based; conditions: competitor 200 μM
NUCB1 [11] = target: T2, NUCB1; type: binding; conditions: AEA-DA 5.0 μM; lipids 20×
Outline: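 Performed in vitro in lysates of NUCB1-transfected HEK293T cells, with AEA-DA probe and lipid competitors. Labeled proteomes (1.0 mg/mL) were CuAAC-conjugated to rhodamine-azide for 1 h at room temperature, quenched in SDS loading buffer, separated on 10% SDS-PAGE and detected by in-gel fluorescence.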

PTGS1 = PTGS1 (Mus musculus, UniProt P22437); assay: In situ competitive SILAC profiling of A-DA labeling, PTGS1 in Neuro2a cells; type: cell-based; conditions: drug 25 μM, A-DA 5 μM, 30 min
[12] = target: aldose reductase-related protein 2 (AKR1B8) (Mus musculus, UniProt P45377); assay: In situ competitive SILAC profiling of A-DA labeling, AKR1B8 in Neuro2a cells; type: cell-based; conditions: drug 25 μM, A-DA 5 μM
Chain of aldose reductase-related protein 2 (AKR1B8) (P45377 whole entry): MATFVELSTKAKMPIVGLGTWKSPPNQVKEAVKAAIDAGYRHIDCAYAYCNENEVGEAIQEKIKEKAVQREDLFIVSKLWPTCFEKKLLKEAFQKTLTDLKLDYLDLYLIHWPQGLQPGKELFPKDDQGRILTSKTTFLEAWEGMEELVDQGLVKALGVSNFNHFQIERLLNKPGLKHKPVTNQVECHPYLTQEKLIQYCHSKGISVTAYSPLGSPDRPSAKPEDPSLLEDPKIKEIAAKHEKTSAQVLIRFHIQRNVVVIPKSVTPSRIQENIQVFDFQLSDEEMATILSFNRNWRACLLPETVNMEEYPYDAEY

PTGS2 = PTGS2 (Homo sapiens, UniProt P35354); conditions: drug 25 μM, A-DA 5 μM, 30 min, A549
Chain of PTGS2 (P35354 18-604): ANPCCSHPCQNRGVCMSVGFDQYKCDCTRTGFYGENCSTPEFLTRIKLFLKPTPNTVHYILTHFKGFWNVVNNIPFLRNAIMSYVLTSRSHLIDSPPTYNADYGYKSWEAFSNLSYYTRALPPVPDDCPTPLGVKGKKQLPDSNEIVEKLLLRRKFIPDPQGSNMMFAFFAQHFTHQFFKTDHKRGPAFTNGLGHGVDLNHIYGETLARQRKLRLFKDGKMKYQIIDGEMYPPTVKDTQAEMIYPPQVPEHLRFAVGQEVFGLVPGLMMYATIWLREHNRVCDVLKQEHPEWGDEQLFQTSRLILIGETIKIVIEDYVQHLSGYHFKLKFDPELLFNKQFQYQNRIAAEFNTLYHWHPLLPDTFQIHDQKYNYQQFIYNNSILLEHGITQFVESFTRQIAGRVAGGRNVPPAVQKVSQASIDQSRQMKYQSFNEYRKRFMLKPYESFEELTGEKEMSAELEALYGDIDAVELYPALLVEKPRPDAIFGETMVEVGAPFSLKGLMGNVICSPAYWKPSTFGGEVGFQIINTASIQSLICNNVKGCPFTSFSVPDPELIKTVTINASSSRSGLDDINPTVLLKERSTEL

NAMPT = NAMPT (Mus musculus, UniProt Q99KQ4); conditions: 25 μM, AEA-DA 5 μM, Neuro2a
Chain of NAMPT (Q99KQ4 whole entry): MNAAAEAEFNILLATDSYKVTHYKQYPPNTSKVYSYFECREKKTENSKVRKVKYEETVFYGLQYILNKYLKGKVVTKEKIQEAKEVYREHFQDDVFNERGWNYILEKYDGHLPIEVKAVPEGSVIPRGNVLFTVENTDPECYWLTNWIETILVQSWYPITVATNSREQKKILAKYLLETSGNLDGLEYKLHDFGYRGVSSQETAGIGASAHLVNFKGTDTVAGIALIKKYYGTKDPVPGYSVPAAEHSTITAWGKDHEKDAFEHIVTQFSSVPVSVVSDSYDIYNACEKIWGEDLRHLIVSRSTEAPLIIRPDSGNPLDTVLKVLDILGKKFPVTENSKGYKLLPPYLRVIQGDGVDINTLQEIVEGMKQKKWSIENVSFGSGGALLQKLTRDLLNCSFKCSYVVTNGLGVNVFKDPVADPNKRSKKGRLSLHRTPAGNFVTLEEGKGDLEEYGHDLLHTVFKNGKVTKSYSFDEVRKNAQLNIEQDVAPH

[13] = system: A549 cells treated with PMA; assay: PMA-stimulated prostaglandin production in A549 cells; type: cell-based, human
EBP = EBP (Mus musculus, UniProt P70245); assay: In situ drug profiling with lipid probes, EBP; type: cell-based; conditions: 5 μM drug
LSS = LSS (Homo sapiens, UniProt P48449); assay: In situ drug profiling with lipid probes, LSS; type: cell-based; conditions: 5 μM drug
Chain of LSS (P48449 whole entry): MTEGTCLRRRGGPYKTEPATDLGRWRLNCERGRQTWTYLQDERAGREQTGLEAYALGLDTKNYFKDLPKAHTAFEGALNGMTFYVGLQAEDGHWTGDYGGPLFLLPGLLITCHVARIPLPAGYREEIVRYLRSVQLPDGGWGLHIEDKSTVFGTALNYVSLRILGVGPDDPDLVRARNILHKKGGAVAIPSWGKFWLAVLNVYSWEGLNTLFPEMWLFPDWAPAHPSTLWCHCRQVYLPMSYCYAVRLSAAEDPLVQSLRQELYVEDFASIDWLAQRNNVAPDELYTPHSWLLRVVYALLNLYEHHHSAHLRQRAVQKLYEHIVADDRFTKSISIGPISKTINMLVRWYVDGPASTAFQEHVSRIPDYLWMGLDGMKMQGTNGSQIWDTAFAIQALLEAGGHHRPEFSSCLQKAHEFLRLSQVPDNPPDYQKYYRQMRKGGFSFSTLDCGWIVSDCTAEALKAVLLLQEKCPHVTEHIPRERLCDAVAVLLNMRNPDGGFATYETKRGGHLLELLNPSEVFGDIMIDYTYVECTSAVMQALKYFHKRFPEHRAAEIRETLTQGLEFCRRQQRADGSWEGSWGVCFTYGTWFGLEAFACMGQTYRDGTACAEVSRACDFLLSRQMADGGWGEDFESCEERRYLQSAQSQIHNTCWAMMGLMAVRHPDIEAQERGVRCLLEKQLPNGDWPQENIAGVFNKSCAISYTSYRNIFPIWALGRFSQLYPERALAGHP

CCCCC/C=C\C/C=C\C/C=C\C/C=C\CCCC(=O)NCCCCCNC(=O)c1ccc(-c2c3ccc(=[N+](C)C)cc-3oc3cc(N(C)C)ccc23)c(C(=O)[O-])c1 [Fl-AEA]
binding of probe to hNUCB1 (increase in FluoPol signal) [1]: bound

CN1CCN(C(=O)c2c(-c3ccccc3)c3cc([N+](=O)[O-])ccc3n2C)CC1 [KML110]
IC50 [2]: > 100 µM | conversion of exogenous AEA to PGF2α-EA [3]: suppress | IC50 [4]: > 100 µM | cellular concentrations of NAEs and NATs (Neuro2a cells [5]): elevated | elevations in NAEs (targeted MRM) (Neuro2a cells [5]): elevations | IC50 (NUCB1 [6]): 9.6 µM | reductions in lipid probe enrichment of NUCB1 (NUCB1 [7]): 3-5 fold

C=CC1=C(C)c2cc3[nH]c(cc4nc(cc5[nH]c(cc1n2)c(C)c5CCC(=O)O)C(CCC(=O)O)=C4C)c(C)c3C=C [Pp-IX, protoporphyrin IX]
competition of AEA-DA probe labeling of recombinant NENF (NENF): inhibited

COc1cc2c(cc1OC)CN(CCc1ccc(NC(=O)c3cccc4c(=O)c5cccc(OC)c5[nH]c34)cc1)CC2 [elacridar]
concentration blocking arachidonoyl probe labeling of TMEM97 (as low as) (TMEM97): ≤ 0.5 µM | concentration blocking arachidonoyl probe labeling of FECH (as low as) (ferrochelatase (FECH)): ≤ 0.5 µM | concentration blocking arachidonoyl probe labeling of ABCB1B (as low as) (ABCB1B): ≤ 0.5 µM | blockade of AEA-DA probe labeling of recombinant TMEM97 [8]: block

CN1CCN(C(=O)c2[nH]c3ccc([N+](=O)[O-])cc3c2-c2ccccc2)CC1 [MJN228]
reduction of signals of AEA-DA-labeled NUCB1 peptide (aa 53-68) (NUCB1 (aa 53-68)): > 5 fold | IC50 [2]: > 100 µM | disruption of other arachidonoyl probe-protein interactions ([9]; HEK293T cell lysates): did not appear to disrupt | conversion of exogenous AEA to PGF2α-EA [3]: suppress | IC50 [4]: > 100 µM | cellular concentrations of NAEs and NATs (Neuro2a cells [5]): elevated | elevations in NAEs (targeted MRM) (Neuro2a cells [5]): elevations | elevation of metabolites (NAEs and NATs) versus DMSO (Neuro2a cells [10]): ≥ 2 fold | IC50 (NUCB1 [6]): 3.3 µM | selectivity for NUCB1 among ∼400 AEA-DA probe targets (NUCB1 [7]; 10 μM, AEA-DA 5 μM): most competed protein | reductions in lipid probe enrichment of NUCB1 (NUCB1 [7]): 3-5 fold | concentration inhibiting lipid probe binding to NUCB1 (as low as) (NUCB1 [7]): ≤ 10 µM | concentration of near-maximal inhibition of lipid probe binding to NUCB1 (NUCB1 [7]): ~25 µM

CCCCC/C=C\C/C=C\C/C=C\C/C=C\CCCC(=O)NCCO [AEA, N-arachidonoyl ethanolamine]
competition of DHRS1 probe labeling (DHRS1): competed | competition of PTGR2 probe labeling (PTGR2): competed | blockade of AEA-DA probe labeling of recombinant NUCB1 by lipids (NUCB1 [11]): preferentially blocked | suppression of the NUCB1-FluoPol signal by lipids ([1]; Fl-AEA 0.5 μM, NUCB1 1.0 μM): Concentration-dependent suppression

CC(C(=O)O)c1ccc(-c2ccccc2)c(F)c1 (racemic) [(±)-flurbiprofen]
competition of A-DA labeling of PTGS1 (PTGS1): competitively blocked

CS(=O)(=O)c1ccc(C2=C(c3ccccc3)C(=O)OC2)cc1 [rofecoxib]
reduction in A-DA labeling of AKR1B8 [12]: strong reductions | conversion of exogenous AEA to PGF2α-EA [3]: blocked | competition of A-DA labeling of PTGS2 (PTGS2): disrupted

CCCCC/C=C\C/C=C\C/C=C\C/C=C\CCCC(=O)O [AA, arachidonic acid]
competition of AEA-DA probe labeling of recombinant NENF (NENF): competitively blocked | blockade of AEA-DA probe labeling of recombinant NUCB1 by lipids (NUCB1 [11]): preferentially blocked | suppression of FluoPol signal by competitive lipid ([1]; 20 μM competitor, Fl-AEA 0.5 μM, NUCB1 1.0 μM): significantly suppressed | suppression of the NUCB1-FluoPol signal by lipids ([1]; Fl-AEA 0.5 μM, NUCB1 1.0 μM): Concentration-dependent suppression

O=C(/C=C/c1cccnc1)NCCCCC1CCN(C(=O)c2ccccc2)CC1 [FK-866]
competition of probe-labeling of NAMPT (NAMPT): competed | competition of probe-labeling of ABCB1B (ABCB1B; 25 μM, AEA-DA 5 μM, Neuro2a): competed | PMA-stimulated generation of PGE2 [13]: no effect | PMA-stimulated generation of TXB2 [13]: complete suppression

O=C(Nc1cccnn1)N1CCC(=Cc2cccc(Oc3ccc(C(F)(F)F)cn3)c2)CC1 [PF-7845]
cellular concentrations of NAEs and NATs (Neuro2a cells [5]): elevated

C=CCN(C)CCCCCCOc1ccc(C(=O)c2ccc(Br)cc2)c(F)c1 [Ro 48-8071]
competition of TMEM97 (TMEM97; 5 μM drug): prominent off-targets | blockade of AEA-DA probe labeling of recombinant TMEM97 [8]: block | competition of EBP (EBP): prominent off-targets | competition of LSS (LSS): fully competed

C=CC1=C(C)c2cc3[n-]c(cc4[n-]c(cc5nc(cc1n2)C(C)=C5C=C)c(C)c4CCC(=O)O)c(CCC(=O)O)c3C.[Cl-].[Fe+3] [hemin]
effect on other AEA-DA-modified proteins detected by SDS-PAGE ([9]; NENF-transfected HEK293T lysates): unaffected | competition of AEA-DA probe labeling of recombinant NENF (NENF): inhibited

CCCCC/C=C\C/C=C\C/C=C\C/C=C\CCCC(=O)OC(CO)CO [2-AG, 2-arachidonoyl glycerol]
blockade of AEA-DA probe labeling of recombinant NUCB1 by lipids (NUCB1 [11]): preferentially blocked | suppression of the NUCB1-FluoPol signal by lipids ([1]; Fl-AEA 0.5 μM, NUCB1 1.0 μM): Concentration-dependent suppression
